Here are results for 12 compounds from ChEMBL document CHEMBL1158827, “Free-radical-scavenging and xanthine oxidase inhibitory constituents from Stereospermum personatum” (J Nat Prod, 2005).

The target of data set [1] is T1, Xanthine dehydrogenase/oxidase (Homo sapiens, UniProt P47989). Description: Inhibition of xanthine oxidase at 50 ug/ml. The gist of the method: (§1)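 Single-concentration screen at 50 µg/mL. Samples showing less than 10% activity at this level were not carried forward to IC50 or SC50 determination.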
Data set [2] in a line: Antioxidant activity assessed as DPPH scavenging activity at 50 ug/ml. It is filed as functional. The procedure, abridged: as §1
A general note: Loss of DPPH colour is used to gauge radical scavenging.

Data set [3] has as its target T1, Xanthine dehydrogenase/oxidase. Description: Inhibition of xanthine oxidase.
Data set [4] is described as follows: Antioxidant activity assessed as DPPH scavenging activity. The data set is classed as functional. The procedure, abridged: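 SC50 is the concentration scavenging 50% of the DPPH free radical under the assay conditions. It was obtained by linear regression over at least five concentrations, each in triplicate, and reported as the mean.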
For data set [5], the target named is T1, Xanthine dehydrogenase/oxidase. Put plainly: Inhibition of xanthine oxidase at 132 uM.

Broadly, the IC50 is the concentration that inhibits the measured activity by half. As usually defined, the inhibition is the drop in the measured response relative to a control, in per cent.

Calls of active or inactive are those of the source. The rule behind the calls is not given here.

T1 sequence (P47989 whole entry): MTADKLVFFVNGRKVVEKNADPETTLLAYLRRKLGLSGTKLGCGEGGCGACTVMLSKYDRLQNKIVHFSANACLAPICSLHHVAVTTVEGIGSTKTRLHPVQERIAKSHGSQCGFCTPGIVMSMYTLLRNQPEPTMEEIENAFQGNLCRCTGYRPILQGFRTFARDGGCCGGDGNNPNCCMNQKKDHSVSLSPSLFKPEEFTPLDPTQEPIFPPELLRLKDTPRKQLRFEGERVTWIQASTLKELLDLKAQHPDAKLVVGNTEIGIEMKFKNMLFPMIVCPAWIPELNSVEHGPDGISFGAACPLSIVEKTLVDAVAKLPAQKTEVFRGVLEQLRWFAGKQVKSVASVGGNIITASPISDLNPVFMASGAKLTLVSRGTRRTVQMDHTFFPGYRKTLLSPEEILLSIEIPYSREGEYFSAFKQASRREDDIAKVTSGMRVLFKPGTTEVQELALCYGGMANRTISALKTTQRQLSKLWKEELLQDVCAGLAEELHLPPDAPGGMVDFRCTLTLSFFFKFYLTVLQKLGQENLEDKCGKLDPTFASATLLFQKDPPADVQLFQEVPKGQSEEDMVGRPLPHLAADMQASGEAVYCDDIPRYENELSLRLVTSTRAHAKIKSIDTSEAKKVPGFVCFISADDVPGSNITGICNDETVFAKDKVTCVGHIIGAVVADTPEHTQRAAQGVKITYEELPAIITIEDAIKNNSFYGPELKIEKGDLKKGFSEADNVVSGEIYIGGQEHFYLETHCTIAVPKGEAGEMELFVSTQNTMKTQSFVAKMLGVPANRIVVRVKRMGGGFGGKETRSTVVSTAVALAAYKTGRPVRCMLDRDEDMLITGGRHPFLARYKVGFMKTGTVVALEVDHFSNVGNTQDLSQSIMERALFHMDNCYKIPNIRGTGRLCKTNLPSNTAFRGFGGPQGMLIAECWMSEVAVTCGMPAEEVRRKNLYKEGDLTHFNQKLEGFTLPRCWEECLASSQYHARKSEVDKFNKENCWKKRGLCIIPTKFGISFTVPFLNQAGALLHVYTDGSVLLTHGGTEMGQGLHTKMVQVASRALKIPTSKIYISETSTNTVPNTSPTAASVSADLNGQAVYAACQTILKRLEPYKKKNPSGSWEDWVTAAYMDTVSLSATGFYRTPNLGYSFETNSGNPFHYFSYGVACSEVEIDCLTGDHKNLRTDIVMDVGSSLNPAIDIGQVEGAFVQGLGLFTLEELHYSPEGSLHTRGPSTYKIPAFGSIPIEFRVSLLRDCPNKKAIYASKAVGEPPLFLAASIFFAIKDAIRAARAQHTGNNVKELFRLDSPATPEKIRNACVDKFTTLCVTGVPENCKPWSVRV

As to `CC1=CCc2c1cc1c(c2C)C(=O)c2ccccc2C1=O` [STEREQUINONE A], in data set [1], the Activity entry is recorded as “Not Active”. Also, the outcome in data set [2] was inactive. Consider `COc1cc(C[C@@H](CO)[C@H](CO)Cc2ccc(O)c(OC)c2)ccc1O` [(+)-SECOISOLARICIRESINOL], for which half-maximal inhibition in data set [3] (IC50) was put at 213 µM. In data set [4], the SC50 is 12.5 µM.

In the case of `COc1ccc2c(c1)C(=O)C1(O)C(=CC3=C(C)CCC3=C1C)C2=O` (stereo not drawn) [STEREQUINONE I], the Activity result in data set [1] was “Not Active”. Besides, the outcome in data set [2] was inactive.

In the case of `Cc1c(C)c2c(c(C)c1O)CCC(C)(C(=O)O)O2` (stereo not drawn), the SC50 in data set [4] was 15.9 µM. `COc1cc(COC/C=C/c2cc(OC)c(OC)c(OC)c2)ccc1O`: the Activity result in data set [1] is “Not Active”. Also, the SC50 in data set [4] was found to be 7.58 µM. `CC(=O)CCc1ccc2c(c1C)C(=O)c1ccccc1C2=O` [STEREQUINONE F]: the Activity entry in data set [1] was “Not Active”. Also, in data set [2], the result was inactive.

For the compound `COc1cc([C@H]2c3cc(O)c(OC)cc3C[C@@](O)(CO)[C@@H]2CO)ccc1O`, half-maximal inhibition in data set [3] (IC50) was put at 101 µM. The SC50 in data set [4] amounted to 17.4 µM. For the compound `Cc1c(CCC(C)O)ccc2c1C(=O)c1ccccc1C2=O` (stereo not drawn) [STEREQUINONE H], the Activity result in data set [1] is on record as “Not Active”. Moreover, the result in data set [2] was inactive. With `COc1cc(/C=C/C(=O)O)ccc1O` [FERULATE], in data set [1], the Activity entry is recorded as “Not Active”. For the same compound, the SC50 in data set [4] was determined as 32.5 µM. Take `COc1cc(C[C@]2(O)CO[C@@H](c3ccc(O)c(OC)c3)[C@@H]2CO)ccc1O` [OLIVIL]: the inhibition at 132 µM in data set [5] was 23.6%. Also, in data set [4], the SC50 was 15.1 µM.

In data set [3], `COc1cc(C[C@@H]2COC[C@@H]2C(O)c2ccc(O)c(OC)c2)ccc1O` (stereo partly drawn) gave an IC50 of 111 µM. In addition, in data set [4], the SC50 is 15.2 µM.

As to `COc1ccc2c(c1)C(=O)c1c(ccc(CCC(C)=O)c1C)C2=O` [STEREQUINONE G], the Activity entry in data set [1] was “Not Active”. The outcome in data set [2] was inactive.
